The record followed here is ChEMBL document CHEMBL4732182, “Design, synthesis and biological evaluation of 2-substituted-6-[(4-substituted-1-piperidyl)methyl]-1H-benzimidazoles as inhibitors of ebola virus infection” (Eur J Med Chem, 2021).

The nature of series [1]: Cytotoxicity against human Huh-7 cells assessed as reduction in cell viability incubated for 3 days by cell-titer glo assay. It is filed as cell-based. As to conditions: time 3 day. In outline:
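Huh7 cells received compound but no virus, in parallel with the infection assay. Viability was read by CellTiter-Glo luminescence. CC50 was derived from a 4-parameter fit to semi-log concentration-response curves.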

The next series concerns Ebolavirus. Kind of series: Antiviral activity against Ebola virus infected in human HuH7 cells assessed as reduction in viral infection pretreated for 2 hrs followed by viral infection and measured after 3 days by ZsGreen fluorescence assay. It is filed as functional, organism-based. The settings on record: Orthoebolavirus, Huh-7.
Series [2] in a line: Selectivity index, ratio of CC50 for human Huh-7 cells to EC50 for Ebola virus infected in human HuH7 cells. It is filed as toxicity, cell-based. As to conditions: read-out: Ratio CC50/EC50.
Series [3] addresses T1, NPC intracellular cholesterol transporter 1 (Homo sapiens) (UniProt O15118).
T1 sequence (whole entry): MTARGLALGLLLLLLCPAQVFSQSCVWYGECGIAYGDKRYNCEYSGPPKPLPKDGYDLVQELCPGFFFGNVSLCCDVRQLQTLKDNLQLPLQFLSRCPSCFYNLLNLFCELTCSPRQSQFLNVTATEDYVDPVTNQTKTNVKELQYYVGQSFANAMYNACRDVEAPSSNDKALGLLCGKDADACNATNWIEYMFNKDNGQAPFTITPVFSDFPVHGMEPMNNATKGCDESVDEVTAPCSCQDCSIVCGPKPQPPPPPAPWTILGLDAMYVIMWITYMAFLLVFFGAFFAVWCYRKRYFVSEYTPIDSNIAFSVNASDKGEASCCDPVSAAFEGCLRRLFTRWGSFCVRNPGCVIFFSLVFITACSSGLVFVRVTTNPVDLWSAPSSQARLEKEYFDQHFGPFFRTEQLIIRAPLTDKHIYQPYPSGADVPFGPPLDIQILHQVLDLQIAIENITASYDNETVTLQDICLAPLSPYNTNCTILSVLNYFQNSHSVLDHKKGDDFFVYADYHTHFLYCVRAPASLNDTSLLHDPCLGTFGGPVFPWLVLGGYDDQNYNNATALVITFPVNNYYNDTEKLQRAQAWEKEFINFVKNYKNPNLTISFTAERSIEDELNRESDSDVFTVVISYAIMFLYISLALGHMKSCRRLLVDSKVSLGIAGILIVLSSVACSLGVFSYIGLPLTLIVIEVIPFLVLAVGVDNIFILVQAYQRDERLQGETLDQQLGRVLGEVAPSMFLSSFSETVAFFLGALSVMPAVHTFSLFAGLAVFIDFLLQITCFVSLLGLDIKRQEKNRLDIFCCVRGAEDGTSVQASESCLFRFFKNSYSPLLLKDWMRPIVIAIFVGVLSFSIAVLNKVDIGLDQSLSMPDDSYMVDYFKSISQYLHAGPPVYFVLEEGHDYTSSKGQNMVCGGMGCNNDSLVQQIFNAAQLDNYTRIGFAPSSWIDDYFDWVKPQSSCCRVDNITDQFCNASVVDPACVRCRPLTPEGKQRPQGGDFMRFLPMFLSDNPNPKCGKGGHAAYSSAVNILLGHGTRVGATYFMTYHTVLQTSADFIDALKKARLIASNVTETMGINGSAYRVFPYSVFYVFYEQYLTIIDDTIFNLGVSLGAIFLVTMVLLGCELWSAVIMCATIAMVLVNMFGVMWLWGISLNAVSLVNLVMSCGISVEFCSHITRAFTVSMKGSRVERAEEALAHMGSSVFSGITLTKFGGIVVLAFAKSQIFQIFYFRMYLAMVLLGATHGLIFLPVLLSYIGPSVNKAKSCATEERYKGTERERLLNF
Kind of series: Inhibition of NPC1 in human HeLa cells assessed as increase in cholesterol accumulation in subcellular localization at 5 uM incubated for 24 hrs by filipin-staining based immunofluorescence assay. It is filed as cell-based. In outline:
(§1)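 HeLa cells were exposed to compound for 24 h; DMSO vehicle was 0.1% (v/v) final. They were then stained with 0.5 mg/mL filipin in PBS plus 10% FCS for 2 h at RT and imaged on a high-content imager.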

Series [4] has as its target T1, NPC intracellular cholesterol transporter 1 (Homo sapiens). Kind of series: Inhibition of NPC1 in human HeLa cells assessed as increase in cholesterol accumulation in subcellular localization at 1 uM incubated for 24 hrs by filipin-staining based immunofluorescence assay. It is filed as cell-based. In outline: as §1
Series [5] is described as follows: Inhibition of Ebolavirus glycoprotein transfected in human Huh-7 cells cotransfected with HIV luciferase reporter vector expressing plasmid assessed as reduction in virus entry measured after 3 days by Bright-Glo luciferase assay. The settings on record: Orthoebolavirus, Huh-7, 72 h. It is filed as cell-based. A digest of the protocol:
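Huh7 cells were preincubated with varying compound concentrations for 1 h at 37 C. HIV-based luciferase reporter particles pseudotyped with EBOV GP were then added. Firefly luciferase activity was measured by Bright-Glo 3 days later.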

The source made the active and inactive calls. The calls are words filed in the database; no cut-off is given here.

For the compound `CCOP(=O)(Cc1cccc(COc2ccccc2CC2CCN(Cc3ccc4nc(-c5cccc(OC(F)(F)F)c5)[nH]c4c3)CC2)c1)OCC`, the CC50 at 72 h in series [1] was determined as 4450 nM. The EC50 in the series on Ebolavirus stood at 870 nM. Moreover, the selectivity ratio in series [2] worked out at 5.

On to `CCN(CC)CCO[C@H]1CC[C@@]2(C)C(=CC[C@@H]3[C@@H]2CC[C@]2(C)C(=O)CC[C@@H]32)C1`, for which the inhibition entry in series [3] was “Active”.

`CCOP(=O)(Cc1cccc(COc2ccccc2CC2CCN(Cc3ccc4nc(-c5ccccc5)[nH]c4c3)CC2)c1)OCC`: the inhibition entry in series [4] is “Active”. Also, the CC50 at 72 h in series [1] was 9170 nM. Besides, the figures for the EC50 (in series [5]; with Ebolavirus) were 2920 nM and 930 nM, respectively. Moreover, the selectivity ratio in series [2] was 10.

On to `CCOP(=O)(Cc1ccc(COc2ccccc2OC2CCN(Cc3ccc4nc(-c5cccc(C(F)(F)F)c5)[nH]c4c3)CC2)cc1)OCC`, for which the CC50 at 72 h in series [1] was found to be 100000 nM. Besides, the half-maximal effective concentration (EC50) in the series on Ebolavirus is 29700 nM. Also, the selectivity ratio in series [2] is 3.

Take `CCOP(=O)(Cc1cccc(COc2ccccc2OC2CCN(Cc3ccc4nc(-c5ccc(OC(F)(F)F)cc5)[nH]c4c3)CC2)c1)OCC`: in series [1], the cytotoxic concentration (CC50) at 72 h was determined as 4230 nM. The EC50 with Ebolavirus was found to be 1970 nM. Also, the selectivity ratio in series [2] turned out to be 2.

Take `CCOP(=O)(Cc1ccc(COc2ccccc2CC2CCN(Cc3ccc4nc(-c5ccccc5)[nH]c4c3)CC2)cc1)OCC`: in series [4], the inhibition entry is “Active”. Also, the CC50 at 72 h in series [1] came out at 13200 nM. For the same compound, the EC50 in series [5] is 1350 nM; in the series with Ebolavirus, 640 nM. Also, in series [2], the selectivity ratio stood at 20.

Consider `CCOP(=O)(Cc1ccc(COc2ccccc2OC2CCN(Cc3ccc4nc(-c5ccccc5)[nH]c4c3)CC2)cc1)OCC`, for which the CC50 at 72 h in series [1] is 14700 nM. The EC50 with Ebolavirus came to 2950 nM. Besides, the selectivity ratio in series [2] worked out at 5.

`CN(C)CCOc1ccc(/C(=C(\CCCl)c2ccccc2)c2ccccc2)cc1`: the CC50 at 72 h in series [1] amounted to 2500 nM. In addition, in the series with Ebolavirus, the EC50 amounted to 380 nM. The selectivity ratio in series [2] was 7.

In the case of `CCOP(=O)(Cc1ccc(COc2ccccc2OC2CCN(Cc3ccc4nc(-c5ccc(C(F)(F)F)cc5)[nH]c4c3)CC2)cc1)OCC`, the CC50 at 72 h in series [1] was 3820 nM. Also, the EC50 with Ebolavirus is 1730 nM. In addition, the selectivity ratio in series [2] turned out to be 2.

Take `CCOP(=O)(Cc1cccc(COc2ccccc2OC2CCN(Cc3ccc4nc(-c5ccccc5)[nH]c4c3)CC2)c1)OCC`: the cytotoxic concentration (CC50) at 72 h in series [1] came to 13100 nM. Moreover, the concentration giving a half-maximal response (EC50) in the series on Ebolavirus turned out to be 1880 nM. For the same compound, the selectivity ratio in series [2] turned out to be 7.

Turning to `CCOP(=O)(Cc1ccc(COc2ccccc2OC2CCN(Cc3ccc4nc(-c5cccc(OC(F)(F)F)c5)[nH]c4c3)CC2)cc1)OCC`, the CC50 at 72 h in series [1] is 14700 nM. For the same compound, in the series on Ebolavirus, the EC50 came out at 2950 nM. Also, in series [2], the selectivity ratio was found to be 5.

Turning to `CCOP(=O)(Cc1ccc(COc2ccccc2OC2CCN(Cc3ccc4nc(-c5ccc(OC(F)(F)F)cc5)[nH]c4c3)CC2)cc1)OCC`, the cytotoxic concentration (CC50) at 72 h in series [1] is 4200 nM. Besides, in the series on Ebolavirus, the 50% effective concentration (EC50) was 1190 nM. For the same compound, in series [2], the selectivity ratio worked out at 4.
